Reference: ChEMBL document CHEMBL1147117, “Novel synthetic antimicrobial peptides against Streptococcus mutans” (2007)

Experiments:
Type in all cases: functional
[1] = system: Streptococcus mutans; assay: Antibacterial activity against Streptococcus mutans after 16 to 20 hrs
In short: (§1)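 Broth microdilution in TH broth or Veillonella medium. Overnight cultures grown to OD600 0.75 to 0.8 were diluted to 1 x 10^5 CFU/ml. Peptide was serially diluted 1:2 from 500 or 512 µg/ml down to 1.95 or 2 µg/ml, with a methanol solvent control. Incubation was 16 to 20 h at 37°C, anaerobic, without shaking. MIC was read visually as the last clear well. Run in triplicate.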

[2] = system: Streptococcus gordonii; assay: Antibacterial activity against Streptococcus gordonii Challis DL1 after 16 to 20 hrs; in short: as §1
[3] = system: Streptococcus mitis; assay: Antibacterial activity against Streptococcus mitis ATCC 903 after 16 to 20 hrs; in short: as §1
[4] = system: Streptococcus sanguinis; assay: Antibacterial activity against Streptococcus sanguinis NY101 after 16 to 20 hrs; in short: as §1
[5] = system: Lacticaseibacillus casei; assay: Antibacterial activity against Lactobacillus casei ATCC 4646 after 16 to 20 hrs; in short: as §1
[6] = system: Veillonella atypica; assay: Antibacterial activity against Veillonella atypica PK1910 after 16 to 20 hrs; in short: as §1
[7] = system: Streptococcus mutans; assay: Bactericidal activity against Streptococcus mutans UA159 assessed as time required to kill 3 log10 of recoverable CFU/ml at 25 ug/ml relative to untreated control
In short: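 Time-kill assay. Overnight UA159 cultures were diluted in medium to 0.5 x 10^6 to 1 x 10^6 CFU/ml and exposed to 25 µg/ml peptide. At each time point a 10-µl aliquot was diluted 1:50 into growth medium and plated on TH agar; whole 1-ml samples were plated when survivors were below 3,000 CFU/ml. TC is the time for survivors to fall 3 log10 below untreated CFU/ml. Repeated 3 to 5 times.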

Substance	MIC [1]	other results
H-KLLQTFKQIFR-OH	> 250 µg/mL	–
H-FKTFLKWLHRF-NH2	24 µg/mL	–
H-RWRWRWK-OH	32 µg/mL	–
H-LKQFVHFIHRF-NH2	32 µg/mL	–
H-KLFKRWKHLFR-OH	31.2 µg/mL	–
H-VKQLLKIFNRF-NH2	32 µg/mL	–
H-RRRWWWF-NH2	4 µg/mL	MIC [2]: 32 µg/mL; MIC [3]: 32 µg/mL; MIC [4]: 16 µg/mL; MIC [5]: 16 µg/mL; MIC [6]: 64 µg/mL; Time [7]: 220 min
H-RWRRWWRHFHHFFH-NH2	8 µg/mL	–
H-LKRFLKWFKRF-NH2	8 µg/mL	MIC [2]: 32 µg/mL; MIC [3]: 64 µg/mL; MIC [4]: 16 µg/mL; MIC [5]: 16 µg/mL; MIC [6]: 32 µg/mL
H-AQAAHQAAHAAHQF-NH2	> 125 µg/mL	–
H-RALKRIKHVLK-OH	> 125 µg/mL	–
H-LKRFLKWFKRFGGGRWRWRWF-NH2	4 µg/mL	MIC [2]: 64 µg/mL; MIC [3]: 64 µg/mL; MIC [4]: 16 µg/mL; MIC [5]: 16 µg/mL; MIC [6]: 8 µg/mL
H-RVLQEIKQILK-OH	> 250 µg/mL	–
H-RWRWRWFGGGIKQLLHFFQWRF-NH2	8 µg/mL	–
H-KLKKLLKKLKKLLK-OH	8 µg/mL	–
H-RALHEAKEALK-OH	> 250 µg/mL	–
H-RRRWWWFRRRWWWF-NH2	16 µg/mL	Time [7]: 60 min
H-RRWWRRF-NH2	4 µg/mL	–
H-RRRKWWK-OH	250 µg/mL	–

Substance	MIC [1]	other results
H-RRWKRRK-OH	500 µg/mL	–
H-VKKLAKLVRRF-NH2	16 µg/mL	–
H-VKNLAELVHRF-NH2	> 250 µg/mL	–
H-RLLKRFKHLFK-OH	31.2 µg/mL	–
H-YLFQTWQHLFR-OH	> 125 µg/mL	–
H-RRRRWWK-OH	125 µg/mL	–
H-LKQFVKFIHRF-NH2	24 µg/mL	–
H-IKQLLHFFQRF-NH2	24 µg/mL	MIC [2]: 32 µg/mL; MIC [3]: 64 µg/mL; MIC [4]: 64 µg/mL; MIC [5]: 32 µg/mL; MIC [6]: 64 µg/mL
H-RRWWRRW-OH	16 µg/mL	–
H-KLVEQLKEIFR-OH	> 250 µg/mL	–
H-FHYFWHWFHRF-NH2	125 µg/mL	–
H-RWRRLLKKLHHLLHGGGIKQLLHFFQRF-NH2	16 µg/mL	–
H-VKTLLHIFQRF-NH2	31.2 µg/mL	–
H-RWRWRWFGGGRWRWRWF-NH2	16 µg/mL	Time [7]: 90 min
H-IKQLLHFFQRFGGGRWRRLLKKLHHLLH-NH2	16 µg/mL	–
H-AQAAKQAAKAAKQF-NH2	> 125 µg/mL	–
H-TILQSLKNIFK-OH	> 125 µg/mL	–
H-RRRWWWR-OH	32 µg/mL	–
H-RRWWRRK-OH	125 µg/mL	–
